In ChEMBL document CHEMBL3046823, “Insect muscarinic acetylcholine receptor: pharmacological and toxicological profiles of antagonists and agonists” (J Agric Food Chem, 2007):

Columns and labels:
Musca domestica [1] = assay: Toxicity to Musca domestica (house fly) assessed as mortality at 75 ug/fly measured after 24 hr; type: functional
Method in brief: (§1)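 Insecticide-susceptible adult female Musca (~25 mg) received PPP (2.5 µg/fly in 0.5 µL acetone, abdominal ventrum), then 90 min at room temperature. The compound (active ingredient) was given by intrathoracic injection in 0.22 µL water or 25-50% Me2SO/water. Mortality was scored at 0.5, 1.0, 1.5, 2.5 and 24 h.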

Musca domestica [2] = assay: Toxicity to Musca domestica (house fly) assessed as mortality at 75 ug/fly measured after 2.5 hr; type: functional; method in brief: as §1
Musca domestica [3] = assay: Toxicity to Musca domestica (house fly) assessed as mortality at 75 ug/fly measured after 1.5 hr; type: functional; method in brief: as §1
Musca domestica [4] = assay: Toxicity to Musca domestica (house fly) assessed as mortality at 75 ug/fly measured after 1 hr; type: functional; method in brief: as §1
Musca domestica [5] = assay: Toxicity to Musca domestica (house fly) assessed as mortality at 75 ug/fly measured after 0.5 hr; type: functional; method in brief: as §1
Musca domestica [6] = assay: Toxicity to Musca domestica (house fly) assessed as mortality at 25 ug/fly measured after 24 hr; type: functional; method in brief: as §1
Musca domestica [7] = assay: Toxicity to Musca domestica (house fly) assessed as mortality at 25 ug/fly measured after 2.5 hr; type: functional; method in brief: as §1
Musca domestica [8] = assay: Toxicity to Musca domestica (house fly) assessed as mortality at 25 ug/fly measured after 1.5 hr; type: functional; method in brief: as §1
Musca domestica [9] = assay: Toxicity to Musca domestica (house fly) assessed as mortality at 25 ug/fly measured after 1 hr; type: functional; method in brief: as §1
Musca domestica [10] = assay: Toxicity to Musca domestica (house fly) assessed as mortality at 25 ug/fly measured after 0.5 hr; type: functional; method in brief: as §1
[11] = target: T1, Muscarinic acetylcholine receptor DM1 (Drosophila melanogaster, UniProt P16395); assay: Displacement of [3H]QNB from Drosophila melanogaster mAChR by scintillation counting
[12] = target: T1, Muscarinic acetylcholine receptor DM1; assay: Displacement of [3H]AF-DX 384 from Drosophila melanogaster mAChR by scintillation counting
Musca domestica [13] = assay: Toxicity to Musca domestica (house fly) assessed as mortality at 6.25 ug/fly measured after 24 hr; type: functional; method in brief: as §1
Musca domestica [14] = assay: Toxicity to Musca domestica (house fly) assessed as mortality at 6.25 ug/fly measured after 2.5 hr; type: functional; method in brief: as §1
Musca domestica [15] = assay: Toxicity to Musca domestica (house fly) assessed as mortality at 6.25 ug/fly measured after 1.5 hr; type: functional; method in brief: as §1
Musca domestica [16] = assay: Toxicity to Musca domestica (house fly) assessed as mortality at 6.25 ug/fly measured after 1 hr; type: functional; method in brief: as §1
Musca domestica [17] = assay: Toxicity to Musca domestica (house fly) assessed as mortality at 6.25 ug/fly measured after 0.5 hr; type: functional; method in brief: as §1
Musca domestica [18] = assay: Toxicity to Musca domestica (house fly) assessed as mortality at 7.5 ug/fly measured after 24 hr; type: functional; method in brief: as §1
Musca domestica [19] = assay: Toxicity to Musca domestica (house fly) assessed as mortality at 7.5 ug/fly measured after 2.5 hr; type: functional; method in brief: as §1
Musca domestica [20] = assay: Toxicity to Musca domestica (house fly) assessed as mortality at 7.5 ug/fly measured after 1.5 hr; type: functional; method in brief: as §1
Musca domestica [21] = assay: Toxicity to Musca domestica (house fly) assessed as mortality at 7.5 ug/fly measured after 1 hr; type: functional; method in brief: as §1
Musca domestica [22] = assay: Toxicity to Musca domestica (house fly) assessed as mortality at 7.5 ug/fly measured after 0.5 hr; type: functional; method in brief: as §1
[23] = target: Muscarinic acetylcholine receptor DM1 (Drosophila melanogaster) (UniProt P16395); assay: Displacement of [3H]QNB from Drosophila melanogaster mAChR at 100000 nM by scintillation counting
[24] = target: Muscarinic acetylcholine receptor DM1 (Drosophila melanogaster) (UniProt P16395); assay: Displacement of [3H]AF-DX 384 from Drosophila melanogaster mAChR at 100000 nM by scintillation counting
Musca domestica [25] = assay: Ex vivo inhibition of [3H]QNB binding in brain of Musca domestica (house fly) at 25 ug/fly measured after 24 hr; type: functional
Method in brief: (§2)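 Adult female houseflies pretreated with PPP (2.5 µg/fly, topical in acetone, 90 min), then dosed by intrathoracic injection in 0.22 µL water or 25-50% Me2SO/water. Heads were taken 0.5 or 24 h later and homogenized (50 per batch) in 50 mM sodium phosphate pH 7.4. Filtrate (~800 µg protein) was bound with 0.5 nM [3H]QNB, 60 min, 25 °C. Values are relative to vehicle-treated flies; 6−8 measurements over two experiments.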

Musca domestica [26] = assay: Ex vivo inhibition of [3H]QNB binding in brain of Musca domestica (house fly) at 25 ug/fly measured after 0.5 hr; type: functional; method in brief: as §2
Musca domestica [27] = assay: Ex vivo inhibition of [3H]QNB binding in brain of Musca domestica (house fly) at 7.5 ug/fly measured after 24 hr; type: functional; method in brief: as §2
Musca domestica [28] = assay: Ex vivo inhibition of [3H]QNB binding in brain of Musca domestica (house fly) at 7.5 ug/fly measured after 0.5 hr; type: functional; method in brief: as §2
Musca domestica [29] = assay: Ex vivo inhibition of [3H]QNB binding in brain of Musca domestica (house fly) at 75 ug/fly measured after 24 hr; type: functional; method in brief: as §2
Musca domestica [30] = assay: Ex vivo inhibition of [3H]QNB binding in brain of Musca domestica (house fly) at 75 ug/fly measured after 0.5 hr; type: functional; method in brief: as §2

Chain of Muscarinic acetylcholine receptor DM1 (Drosophila melanogaster) (P16395 whole entry): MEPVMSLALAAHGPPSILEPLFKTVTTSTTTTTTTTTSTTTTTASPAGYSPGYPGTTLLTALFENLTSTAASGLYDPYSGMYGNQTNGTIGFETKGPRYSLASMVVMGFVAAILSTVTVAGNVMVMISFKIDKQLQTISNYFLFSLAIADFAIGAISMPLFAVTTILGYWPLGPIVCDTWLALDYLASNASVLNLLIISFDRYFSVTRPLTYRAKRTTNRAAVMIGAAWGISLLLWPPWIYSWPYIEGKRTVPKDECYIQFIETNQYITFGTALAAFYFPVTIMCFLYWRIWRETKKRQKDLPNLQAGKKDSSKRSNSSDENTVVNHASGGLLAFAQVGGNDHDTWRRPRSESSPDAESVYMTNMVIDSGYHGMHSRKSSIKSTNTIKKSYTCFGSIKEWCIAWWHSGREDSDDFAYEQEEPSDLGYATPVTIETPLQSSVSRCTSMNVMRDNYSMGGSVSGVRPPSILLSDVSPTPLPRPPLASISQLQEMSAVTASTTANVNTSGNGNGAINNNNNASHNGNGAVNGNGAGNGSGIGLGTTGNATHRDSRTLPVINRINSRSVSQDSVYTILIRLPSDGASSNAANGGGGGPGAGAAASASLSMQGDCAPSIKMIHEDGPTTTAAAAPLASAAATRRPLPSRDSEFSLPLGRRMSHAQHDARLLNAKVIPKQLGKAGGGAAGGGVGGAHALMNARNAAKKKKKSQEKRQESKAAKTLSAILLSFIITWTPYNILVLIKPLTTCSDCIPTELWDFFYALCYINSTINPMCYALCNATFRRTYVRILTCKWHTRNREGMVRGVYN
T1 sequence (P16395 whole entry): as above

SMILES | Activity (Musca domestica [1]) | Activity (Musca domestica [2]) | Activity (Musca domestica [3]) | Activity (Musca domestica [4]) | Activity (Musca domestica [5]) | Activity (Musca domestica [6]) | Activity (Musca domestica [7]) | Activity (Musca domestica [8]) | Activity (Musca domestica [9]) | Activity (Musca domestica [10]) | Ki [11] | Ki [12] | also measured
Br.CN1[C@@H]2C[C@@H](OC(=O)[C@H](CO)c3ccccc3)C[C@H]1[C@@H]1O[C@@H]12.O.O.O [SCOPOLAMINE HYDROBROMIDE] | 0% | 0% | 0% | 3% | 20% | 3% | 3% | 3% | 3% | 10% | – | – | –
C#CCOC(=O)C1=CCCN(C)C1 [ARECAIDINE PROPARGYL ESTER] | 87% | 100% | 100% | 100% | 100% | 0% | 0% | 0% | 0% | 17% | 4.49 µM | 5.2 µM | –
CCOC(=O)c1c(C)[nH]c2ccc3c(c12)CN1CCc2cc(OC)ccc2C1O3 (centres undefined) | – | – | – | – | – | 13% | 13% | 13% | 13% | 20% | 1.03 µM | 1.43 µM | –
CCCN(CCC)CC1CCCCN1CCNC(=O)N1c2ccccc2C(=O)Nc2cccnc21 (centres undefined) | – | – | – | – | – | – | – | – | – | – | 0.0048 µM | 0.0061 µM | Activity (Musca domestica [13]): 3%; Activity (Musca domestica [14]): 3%; Activity (Musca domestica [15]): 3%; Activity (Musca domestica [16]): 3%; Activity (Musca domestica [17]): 30%
COc1ccccc1CNCCCCCCNCCCCCCCCNCCCCCCNCc1ccccc1OC.Cl.Cl.Cl.Cl [METHOCTRAMINE HYDROCHLORIDE] | – | – | – | – | – | 100% | 100% | 100% | 100% | 100% | 2.85 µM | 3.86 µM | Activity (Musca domestica [18]): 3%; Activity (Musca domestica [19]): 0%; Activity (Musca domestica [20]): 0%; Activity (Musca domestica [21]): 10%; Activity (Musca domestica [22]): 17%
CCN(CC)CC1CCCCN1CC(=O)N1c2ccccc2C(=O)Nc2cccnc21 (centres undefined) [OTENZEPAD] | – | – | – | – | – | – | – | – | – | – | 1.22 µM | 1.38 µM | Activity (Musca domestica [13]): 3%; Activity (Musca domestica [14]): 10%; Activity (Musca domestica [15]): 10%; Activity (Musca domestica [16]): 10%; Activity (Musca domestica [17]): 17%
CCOP(=O)(OCC)Oc1nc(Cl)c(Cl)cc1Cl [CHLORPHRIFOS OXON] | – | – | – | – | – | – | – | – | – | – | > 100 µM | > 100 µM | inhibition [23]: 17%; inhibition [24]: 29%
O=[N+]([O-])NC1=NCCN1Cc1ccc(Cl)nc1 [IMIDACLOPRID] | – | – | – | – | – | – | – | – | – | – | > 100 µM | > 100 µM | –
C[N+]1(C)CCC(OC(=O)C(c2ccccc2)c2ccccc2)CC1.[I-] [4-DAMP] | 33% | 60% | 57% | 67% | 100% | 10% | 20% | 40% | 47% | 60% | 0.015 µM | 0.018 µM | inhibition (INH) (Musca domestica [25]): 59%; inhibition (INH) (Musca domestica [26]): 92%; inhibition (INH) (Musca domestica [27]): 49%; inhibition (INH) (Musca domestica [28]): 79%; Activity (Musca domestica [18]): 7%; Activity (Musca domestica [19]): 3%; Activity (Musca domestica [20]): 7%; Activity (Musca domestica [21]): 10%; Activity (Musca domestica [22]): 10%
O=C1CCCN1CC#CCN1CCCC1 [OXOTREMORINE] | – | – | – | – | – | – | – | – | – | – | 19.4 µM | 21.5 µM | –
CN1CCN(CC(=O)N2c3ccccc3C(=O)Nc3cccnc32)CC1 [PIRENZEPINE] | 10% | 13% | 20% | 27% | 27% | 7% | 7% | 7% | 7% | 20% | 0.43 µM | 0.39 µM | –
CC#CCOC(=O)C1=CCCN(C)C1 [ARECAIDINE BUT-2-YNYL ESTER] | 4% | 8% | 9% | 9% | 10% | 3% | 3% | 3% | 3% | 3% | 1.5 µM | 1.56 µM | –
Cc1ccc(C[N+](C)(C)C)o1 [5-METHYLFURMETHIODIDE] | – | – | – | – | – | – | – | – | – | – | 14.9 µM | 12.3 µM | –
C[C@H](C1=C(CCN(C)C)Cc2ccccc21)c1ccccn1 | 23% | 97% | 100% | 100% | 100% | 3% | 17% | 40% | 70% | 100% | 0.51 µM | 0.66 µM | inhibition (INH) (Musca domestica [29]): 28%; inhibition (INH) (Musca domestica [30]): 81%; inhibition (INH) (Musca domestica [25]): 0%; inhibition (INH) (Musca domestica [26]): 41%; Activity (Musca domestica [18]): 0%; Activity (Musca domestica [19]): 0%; Activity (Musca domestica [20]): 0%; Activity (Musca domestica [21]): 0%; Activity (Musca domestica [22]): 10%
CC(=O)OC1CN2CCC1CC2 (centres undefined) [ACECLIDINE] | 3% | 10% | 27% | 30% | 100% | 0% | 3% | 3% | 3% | 33% | 130 µM | 114 µM | –
CN1[C@@H]2CC[C@H]1C[C@@H](OC(=O)N1Cc3ccccc3NC1=O)C2 | 7% | 17% | 23% | 43% | 70% | 0% | 0% | 10% | 17% | 23% | 0.64 µM | 0.57 µM | –
CCOP(=O)(OCC)Oc1ccc([N+](=O)[O-])cc1 [PARAOXON] | – | – | – | – | – | – | – | – | – | – | > 100 µM | > 100 µM | inhibition [23]: 0%; inhibition [24]: 13%
Cc1noc(C2CN3CCC2CC3)n1 (centres undefined) | 13% | 33% | 60% | 83% | 100% | 3% | 3% | 13% | 20% | 47% | 1.32 µM | 1.33 µM | inhibition (INH) (Musca domestica [29]): 16%; inhibition (INH) (Musca domestica [30]): 80%; inhibition (INH) (Musca domestica [25]): 9%; inhibition (INH) (Musca domestica [26]): 49%
O=[N+]([O-])/N=C1\NCCN1Cc1ccc(Cl)nc1 | – | – | – | – | – | – | – | – | – | – | – | – | inhibition [23]: 1%; inhibition [24]: 3%
CC[C@@H]1C(=O)OC[C@@H]1Cc1cncn1C [PILOCARPINE] | 7% | 7% | 10% | 23% | 67% | 0% | 0% | 0% | 0% | 3% | – | – | –
C[N+]1(C)[C@@H]2CC[C@H]1C[C@@H](OC(=O)C(CO)c1ccccc1)C2.O=[N+]([O-])[O-] (some centres undefined) [METHYLATROPINE NITRATE] | 7% | 20% | 20% | 23% | 23% | 13% | 7% | 7% | 7% | 17% | 0.0024 µM | 0.0018 µM | –
